# In ChEMBL document CHEMBL4725346, “Syntheses and Evaluation of New Bisacridine Derivatives for Dual Binding of G-Quadruplex and i-Motif in Regulating Oncogene c-myc Expression” (J Med Chem, 2020):
# pIC50, pKd: −log10 of the molar value. Calls of active or inactive are those of the source. No cut-off for these calls is given here.
# Legend:
# [1] = system: SiHa; experiment: Induction of cell cycle arrest in human SiHa cells assessed as accumulation of cells at S phase at 0.15 uM after 24 hrs by propidium iodide staining based flow cytometry (reference value: 17.74%); type: functional
# [2] = system: SiHa; experiment: Inhibition of c-myc transcription in human SiHa cells harboring c-myc deleted promoter G-quadruplex/i-motif (unknown origin) assessed as decrease in ratio of renilla/firefly luciferase activity at 0.025 to 0.1 uM after 48 hrs by dual-luciferase reporter assay; type: functional, cell-based; conditions: dose microM 0.025-0.1, time 48.0 hrs
# How it was run: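 Psicheck2 plasmid carrying deleted c-myc promoter (lacking NHE III₁ G/C-rich sequence), 200 ng, lipofected into SiHa cells. Compound added 8 h post-transfection, cells kept 48 h at 37 °C, washed with ice-cold PBS, then Renilla/Firefly luciferase activity ratio measured with a dual-luciferase kit.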
# [3] = Stabilization of 5'-FAM/3'-TAMRA labeled hairpin DNA F10T (unknown origin) assessed as change in melting temperature at 1 uM by FRET assay (reference value: 59.1 degreeC)
# [4] = system: SiHa; experiment: Induction of apoptosis in human SiHa cells assessed as increase in cleaved caspase-7 level incubated for 24 hrs by Western blot analysis; type: functional, cell-based; conditions: dose microM 0.6-2.4, time 24.0 hrs
# [5] = Binding affinity to 5'-biotin labeled c-myc promoter i-motif DNA Py33 (unknown origin) by UV titration method
# [6] = system: Quadruplex DNA; experiment: Binding affinity to c-myc promoter G-quadruplex/i-motif in human SiHa cells assessed as reduction in c-myc expression at 5 uM incubated for 24 hrs by Western blot analysis; type: cell-based; design: scale not given: the % may be the effect or the level left
# [7] = Stabilization of c-myc promoter i-motif DNA Py33 (unknown origin) assessed as reduction in appearance of random coil confirmation at pH 5.5 by CD spectroscopy
# How it was run: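 Py33 at 1 µM in 1× BPES pH 5.5 (pH 6.8 random-coil reference), with or without ligand. Annealed at 95 °C for 5 min, cooled, kept at 4 °C overnight. CD spectra in a 4 mm cuvette over 230–350 nm, three scans averaged, buffer-corrected; peaks followed at 288 and 260 nm.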
# [8] = system: SiHa; experiment: Antiproliferative activity against human SiHa cells after 48 hrs by MTT assay; type: functional, cell-based
# How it was run: (§1)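 Cells seeded at 5.0×10^3 per well, pre-incubated 12 h at 37 °C, 5% CO2, then exposed to compounds for 48 h; DMSO-only control. MTT (2.5 mg/mL) added for 4 h, formazan dissolved in DMSO, absorbance at 570 nm. Each dose tested in triplicate; IC50 from percentage survival relative to negative control.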
# [9] = system: SiHa; experiment: Induction of cell cycle arrest in human SiHa cells assessed as accumulation of cells at G0/G1 phase at 0.30 uM after 24 hrs by propidium iodide staining based flow cytometry (reference value: 42.28%); type: functional; conditions: dose 0.3 µM
# [10] = system: A549; experiment: Antiproliferative activity against human A549 cells after 48 hrs by MTT assay; type: functional, cell-based; conditions: A549, 48 h; how it was run: as §1
# [11] = system: Quadruplex DNA; experiment: Binding affinity to c-myc wild-type promoter G-quadruplex/i-motif (unknown origin) expressed in human SiHa cells assessed as reduction in c-myc transcription by measuring decrease in ratio of renilla/firefly luciferase activity after 48 hrs by dual-luciferase reporter assay; type: cell-based; conditions: dose microM 0.025-0.1, time 48.0 hrs
# How it was run: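 SiHa cells transfected with 200 ng psiCHECK2 plasmid carrying wild-type, mutant or deleted c-myc promoter. Compounds added 8 h after transfection, then incubated 48 h at 37 °C. Cells washed with ice-cold PBS; Renilla/firefly activity ratio read by dual-luciferase assay.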
# [12] = Toxicity in BALB/c nude mouse xenografted with human SiHa cells assessed as effect on heart weight at 15 mg/kg, ip administered once per 2 days for 18 days; type: organism-based; conditions: in vivo, 432 h, time 18 day
# How it was run: (§2)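 SiHa tumour fragments passaged from donor mice implanted in the underarm of female BALB/c nude mice (six per group). Compound given at 15 mg/kg ip once every two days for 18 days, with saline and cisplatin 0.2 mg/kg control groups. Body weight recorded every two days; at day 18 mice were sacrificed and organs weighed.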
# [13] = Stabilization of c-myc promoter i-motif DNA Py33 (unknown origin) assessed as increase in slower migration band incubated overnight by silver staining based PAGE analysis
# How it was run: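 Py33 (3 µM) co-annealed with increasing ligand in 1× BPES pH 6.8 at 95 °C for 5 min, cooled, held at 4 °C overnight. Run on native 20% acrylamide in 1× TBE at 140 V for 5 h at 5 °C, then silver-stained.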
# [14] = system: SiHa; experiment: Induction of cell cycle arrest in human SiHa cells assessed as accumulation of cells at G0/G1 phase at 0.60 uM after 24 hrs by propidium iodide staining based flow cytometry (reference value: 42.28%); type: functional; conditions: dose 0.6 µM
# [15] = system: SiHa; experiment: Induction of apoptosis in human SiHa cells assessed as early apoptotic cells at 1.2 uM after 24 hrs by annexin V/FITC-propidium iodide staining-based flow cytometric method ( Rvb = 0.3%); type: functional
# [16] = system: Quadruplex DNA; experiment: Binding affinity to c-myc promoter G-quadruplex/i-motif in human Raji cells assessed as reduction in c-myc mRNA transcription incubated for 24 hrs; type: cell-based; conditions: dose microM 0.16-2.5, time 24.0 hrs
# [17] = system: SiHa; experiment: Induction of cell cycle arrest in human SiHa cells assessed as accumulation of cells at G2/M phase at 0.30 uM after 24 hrs by propidium iodide staining based flow cytometry (reference value: 29.71%); type: functional; conditions: dose 0.3 µM
# [18] = system: SiHa; experiment: Induction of cell cycle arrest in human SiHa cells assessed as accumulation of cells at G0/G1 phase at 0.15 uM after 24 hrs by propidium iodide staining based flow cytometry (reference value: 42.28%); type: functional
# [19] = Drug uptake in human SiHa cells; type: ADME, cell-based
# [20] = system: HeLa; experiment: Antiproliferative activity against human Hela cells after 48 hrs by MTT assay; type: functional, cell-based; how it was run: as §1
# [21] = system: SiHa; experiment: Induction of cell cycle arrest in human SiHa cells assessed as accumulation of cells at G2/M phase at 0.60 uM after 24 hrs by propidium iodide staining based flow cytometry (reference value: 29.71%); type: functional; conditions: dose 0.6 µM
# [22] = system: Quadruplex DNA; experiment: Binding affinity to c-myc promoter G-quadruplex/i-motif in human SiHa cells assessed as reduction in c-myc mRNA level at 5 uM incubated for 24 hrs by qRT-PCR analysis; type: cell-based; design: scale not given: the % may be the effect or the level left
# [23] = system: SiHa; experiment: Induction of apoptosis in human SiHa cells assessed as late apoptotic cells at 1.2 uM after 24 hrs by annexin V/FITC-propidium iodide staining-based flow cytometric method ( Rvb = 0.4%); type: functional
# [24] = system: SiHa; experiment: Induction of cell cycle arrest in human SiHa cells assessed as accumulation of cells at S phase at 0.30 uM after 24 hrs by propidium iodide staining based flow cytometry (reference value: 17.74%); type: functional; conditions: dose 0.3 µM
# [25] = target: Quadruplex DNA; experiment: Binding affinity to c-myc promoter G-quadruplex DNA Pu27 (unknown origin) at 50 uM by isothermal titration calorimetry; type: nucleic-acid assay
# How it was run: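 ITC at 20 °C on degassed solutions. Cell held preformed DNA ([…]). Syringe held ligand in the same buffer (50 μM for Pu27, 20 μM for Py33). 28 injections of 10 μL at 4 min intervals. Heats of dilution from ligand-into-buffer runs subtracted before model fitting.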
# [26] = Toxicity in BALB/c nude mouse xenografted with human SiHa cells assessed as effect on kidney weight at 15 mg/kg, ip administered once per 2 days for 18 days; type: organism-based; conditions: in vivo, 432 h, time 18 day; how it was run: as §2
structure (smiles),measurement,setting,value
Cc1ccc2nc3ccc(C)cc3c(NCCCNCCNCCCNc3c4cc(C)ccc4nc4ccc(C)cc34)c2c1,Activity,[1],16.96%
same,Activity,[2],inactive
same,ΔTm,[3],4.5 °C
same,Activity,[4],Dose-dependent effect
same,Activity,[5],Active
same,Activity,[6],< 92.2%
same,Activity,[7],Active
same,pIC50,[8],5.91
same,Activity,[9],30.44%
same,pIC50,[10],6.74
same,Activity,[11],Dose-dependent effect
same,Activity,[12],Non-Toxic
same,Activity,[13],Dose-dependent effect
same,Activity,[14],16.87%
same,Activity,[15],43.2%
same,Activity,[16],Dose-dependent effect
same,Activity,[17],42.47%
same,Activity,[18],37.96%
same,Drug uptake,[19],Active
same,pIC50,[20],6.35
same,Activity,[21],56.91%
same,Activity,[22],< 92.7%
same,Activity,[23],18.7%
same,Activity,[24],15.22%
same,pKd,[25],6.09
same,Activity,[26],Non-Toxic
